Active and inactive are the calls of the source. The calls are words filed in the database; no cut-off is given here.
How the values were obtained:
[1] = molecular target: T1, Cell division control protein 42 homolog (Homo sapiens, UniProt P60953); assay: Inhibition of GEF-independent nucleotide exchange activity of prenylated Cdc42 assessed as protein dissociation from […] complex at 100 uM after 3 mins in presence of 4 mM Mg2+ chelator EDTA
Target sequence in this assay (P60953 whole entry, looked up): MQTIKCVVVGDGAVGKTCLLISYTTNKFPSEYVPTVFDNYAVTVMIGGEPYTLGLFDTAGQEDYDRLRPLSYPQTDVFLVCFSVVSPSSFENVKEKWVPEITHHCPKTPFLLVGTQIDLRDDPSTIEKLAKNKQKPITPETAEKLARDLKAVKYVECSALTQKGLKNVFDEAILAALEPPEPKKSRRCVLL

BSC-1 [2] = assay: Inhibition of VSVG-EGFP anterograde transport from endoplasmic reticulum to golgi complex of african green monkey BSC1 cells at 12.5 uM after 3 hrs by epifluorescence microscopy; type: functional, cell-based; conditions: Chlorocebus aethiops
Procedure, shortened: (§1)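 BS-C-1 monkey kidney cells expressing temperature-sensitive VSVG-EGFP, held at 40 °C to trap cargo in the ER, then shifted to 32 °C in 100 µg ml-1 cycloheximide. Compound or vehicle (1% DMSO) present during transport. Cells fixed 3 h after release and imaged by wide-field fluorescence. Surface versus perinuclear (beta-COP-costained Golgi) cargo scored. IC50 from dose-response curves, s.e.m. (n = 4).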

Cdc42 protein = Cdc42 protein (Xenopus laevis, UniProt Q9DDV6); assay: Inhibition of CDC42-mediated actin polymerization in PIP2-stimulated Xenopus laevis egg extract after 6 mins by fluorescence assay
Chain of Cdc42 protein (Q9DDV6 whole entry): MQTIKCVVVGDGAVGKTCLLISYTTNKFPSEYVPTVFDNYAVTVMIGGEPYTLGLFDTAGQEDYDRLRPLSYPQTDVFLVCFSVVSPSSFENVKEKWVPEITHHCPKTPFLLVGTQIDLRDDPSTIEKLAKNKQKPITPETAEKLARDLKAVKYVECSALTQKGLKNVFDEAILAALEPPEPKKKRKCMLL

[3] = molecular target: Cdc42 protein (Xenopus laevis) (UniProt Q9DDV6); assay: Inhibition of CDC42-mediated actin polymerization in PIP2-stimulated Xenopus laevis egg extract at 0.1 to 100 uM by fluorescence assay
Chain of Cdc42 protein (Xenopus laevis) (Q9DDV6 as listed by the source): as the sequence (Q9DDV6 whole entry) above

[4] = molecular target: T1, Cell division control protein 42 homolog; assay: Effect on nucleotide binding activity of PIP2-stimulated Cdc42 at 25 uM by liquid scintillation counting
Target sequence in this assay (P60953 whole entry, looked up): as the sequence (P60953 whole entry, looked up) above

BSC-1 [5] = assay: Inhibition of VSVG-EGFP anterograde transport from endoplasmic reticulum to plasma membrane of african green monkey BSC1 cells after 3 hrs by epifluorescence microscopy; type: functional, cell-based; conditions: Chlorocebus aethiops, BSC-1, 3 h; procedure, shortened: as §1
[6] = molecular target: T1, Cell division control protein 42 homolog; assay: Inhibition of nucleotide exchange activity of PIP2-stimulated Cdc42 at 25 uM by liquid scintillation counting
Target sequence in this assay (P60953 whole entry, looked up): as above

[7] = molecular target: T1, Cell division control protein 42 homolog; assay: Inhibition of GEF-independent nucleotide exchange activity of prenylated Cdc42 after 3 mins in presence of 4 mM Mg2+ chelator EDTA
Procedure, shortened: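 GDP/[35S]GTPγS exchange by 0.5 µM prenylated Cdc42-RhoGDI1 complex with 1 µM RhoGDI1 and 100 µM PIP2 liposomes, 4 mM EDTA replacing GEF, in Tris pH 7.5 reaction buffer at 25 °C. Started with 10 µM [35S]GTPγS; reactions sampled at 3 min, filtered on nitrocellulose and scintillation counted; s.e.m., n = 3.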
Target sequence in this assay (P60953 whole entry): as the sequence (P60953 whole entry, looked up) above

[8] = molecular target: T1, Cell division control protein 42 homolog; assay: Effect on GEF interaction with PIP2-stimulated Cdc42 at 25 uM by liquid scintillation counting
Target sequence in this assay (P60953 whole entry, looked up): as above

Xenopus laevis [9] = species: Xenopus laevis; assay: Inhibition of actin polymerization in N-WASP VCA-stimulated Xenopus laevis egg extract at 10 uM after 1.5 mins by fluorescence assay
Procedure, shortened: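 Xenopus laevis egg extract added at 4 °C to vehicle or compound, followed by VCA polypeptide. Pyrene-actin polymerization then followed by fluorescence in a cuvette at 21 °C.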

[10] = molecular target: Cdc42 protein (Xenopus laevis) (UniProt Q9DDV6); assay: Inhibition of PIP2 liposome-stimulated Cdc42 activation in Xenopus laevis egg extract assessed as inhibition of association of Cdc42(GTPgammaS) with GST-PBD at 50 uM by Western blot analysis
Procedure, shortened: (§2)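 Xenopus egg extract (8 mg/ml) with 0.2 mM ATP and 10 µM latrunculin B at 4 °C, moved to 25 °C; compound or vehicle 5 min, then 20 µM GTPγS and 20 µM PIP2 liposomes (48:48:4) 10 min, then 2.5 µM GST-PBD 10 min. Lysis buffer plus glutathione-Sepharose, 45 min at 4 °C; bound Cdc42 by western blot.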

Lipid bilayer [11] = assay: Binding affinity to phosphatidylinositol 4,5-bisphosphate liposome assessed as dynamin2-stimulated GTP hydrolysis at 250 uM by scintillation counting
Procedure, shortened: (§3)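 Truncated His-tagged human dynamin 2 (proline-rich domain, aa 736–866, deleted), expressed in BL21, mixed with PIP2 liposomes (65:32:3 PC:PI:PIP2, 0.1-µm extruded) and compound in 1% DMSO vehicle. 20 µM [γ-32P]GTP added in Tris pH 7.5/150 mM NaCl/2.5 mM MgCl2/DTT, 25 °C. After 20 min, charcoal-quenched aliquot centrifuged and released 32P-phosphate scintillation counted; s.e.m., n = 3.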

Xenopus laevis [12] = species: Xenopus laevis; assay: Inhibition of actin polymerization in N-WASP VCA-stimulated Xenopus laevis egg extract at 20 uM after 1.5 mins by fluorescence assay
[13] = molecular target: Cdc42 protein (Xenopus laevis) (UniProt Q9DDV6); assay: Inhibition of GST-PBD binding to Cdc42 in Xenopus laevis egg extract assessed as Cdc42(GTPgammasS) activation at 50 uM treated before addition of GST-PBD by Western blot analysis
[14] = molecular target: Cdc42 protein (Xenopus laevis) (UniProt Q9DDV6); assay: Inhibition of PIP2 liposome-stimulated Cdc42 activation in Xenopus laevis egg extract assessed as inhibition of association of Cdc42(GTPgammaS) with GST-PBD at 1 to 25 uM by Western blot analysis; procedure, shortened: as §2
[15] = molecular target: T1, Cell division control protein 42 homolog; assay: Inhibition of GEF-independent nucleotide exchange activity of nonprenylated Cdc42 at 100 uM after 10 mins in presence of 4 mM EDTA
Target sequence in this assay (P60953 whole entry, looked up): as above

[16] = molecular target: Cdc42 protein (Xenopus laevis) (UniProt Q9DDV6); assay: Effect on GST-PBD binding to recombinant nonprenylated Cdc42 in PIP2 liposome-stimulated Xenopus laevis egg extract at 50 uM by Western blot analysis
Procedure, shortened: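 Xenopus egg extract treated 5 min with compound or vehicle, then 20 nM recombinant nonprenylated Cdc42 (GTPγS or GDP) 10 min, then GST-PBD 10 min. Pulled down on glutathione-Sepharose and Cdc42 detected by western blot; GST-PBD stained with Ponceau S as loading control.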

MDCK [17] = assay: Decrease in NCAM-GFP transport from golgi complex of MDCK cells at 10 uM after 20 mins by fluorescence assay; type: functional, cell-based; conditions: Canis lupus familiaris
Procedure, shortened: (§4)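 Nonpolarized MDCK cells expressing NCAM-GFP or p75-GFP in 0.5% BSA; cargo held in Golgi at 20 °C for 30–60 min, then compound or vehicle for 20 min before shift to 32 °C. Perinuclear GFP normalized to total cell fluorescence, expressed as % of t = 0 Golgi signal; s.d., n = 2, 20 cells per condition.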

[18] = molecular target: T1, Cell division control protein 42 homolog; assay: Effect on Cdc42-mediated cellular response in human U373MG cells assessed as reorientation of golgi complex 15 uM after 6 hrs by epifluorescence assay; type: cell-based; conditions: U-373MG ATCC
Procedure, shortened: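 Confluent U373MG human astrocytoma monolayer preincubated 1 h with 15 µM compound or vehicle, then scratched. At 0 and 6 h fixed, stained with Hoechst and anti-giantin; cells at wound edge with Golgi in the forward 120° sector facing scratch scored polarized. Epifluorescence; s.e.m., n = 3, >100 cells per condition.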
Target sequence in this assay (P60953 whole entry, looked up): as above

[19] = molecular target: Cdc42 protein (Xenopus laevis) (UniProt Q9DDV6); assay: Inhibition of GST-PBD binding to Cdc42 in Xenopus laevis egg extract assessed as Cdc42(GTPgammasS) activation at 50 uM treated after addition of GST-PBD by Western blot analysis
BSC-1 [20] = assay: Effect on transferrin translocation from golgi complex to endoplasmic reticulum of african green monkey BSC1 cells at 12.5 uM after 2.5 hrs by epifluorescence microscopy; type: functional, cell-based; conditions: Chlorocebus aethiops
BSC-1 [21] = assay: Effect on perinuclear localization of trans-Golgi network in african green monkey BSC1 cells at 12.5 uM after 2.5 hrs by epifluorescence microscopy; type: functional, cell-based; conditions: Chlorocebus aethiops
MDCK [22] = assay: Increase in p75-GFP transport from golgi complex of MDCK cells at 10 uM after 20 mins by fluorescence assay; type: functional, cell-based; conditions: Canis lupus familiaris; procedure, shortened: as §4
[23] = molecular target: T1, Cell division control protein 42 homolog; assay: Inhibition of Cdc42 binding to PIP2 liposomes at 100 uM after 10 mins
Procedure, shortened: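 Pure 0.5 µM prenylated Cdc42-RhoGDI1 complex, 1 µM RhoGDI1, 1 mM PIP2 liposomes, 100 µM compound or 2% DMSO in reaction buffer, 25 °C. After 10 min, spun 10 min at 200,000g; pellet dot-blotted with anti-Cdc42, quantified and normalized to vehicle; s.e.m., n = 4.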

Lipid bilayer [24] = assay: Binding affinity to phosphatidylinositol 4,5-bisphosphate liposome at 50 uM by electron microscopy
Procedure, shortened: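 PIP2 liposomes (100 µM) incubated with compound or 1% DMSO, with 1% Triton X-100 as comparator. Samples in reaction buffer adsorbed on glow-discharged carbon grids, negatively stained with 1.2% uranyl acetate and imaged by EM at 80 kV.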

BSC-1 [25] = assay: Effect on transferrin endocytosis in african green monkey BSC1 cells at 12.5 uM after 2.5 hrs by epifluorescence microscopy; type: functional, cell-based; conditions: Chlorocebus aethiops
Lipid bilayer [26] = assay: Binding affinity to phosphatidylinositol 4,5-bisphosphate liposome assessed as dynamin2-stimulated GTP hydrolysis at 25 uM by scintillation counting; procedure, shortened: as §3
[27] = molecular target: Cell division control protein 42 homolog (Rattus norvegicus) (UniProt Q8CFN2); assay: Inhibition of Cdc42 binding to rat liver golgi membrane at 10 to 150 uM by Western blot analysis
Chain of Cell division control protein 42 homolog (Rattus norvegicus) (Q8CFN2 whole entry, looked up): as the sequence (P60953 whole entry, looked up) above
Procedure, shortened: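 Bovine brain cytosol incubated with compound or 1% DMSO, then 20 µM GTPγS and 0.2 mg/ml rat liver Golgi membranes added. Membrane-bound Cdc42 and β-COP analyzed by western blot.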

| SMILES | inhibition [1] | inhibition (BSC-1 [2]) | IC50 (Cdc42 protein) | Activity [3] | Activity [4] | IC50 (BSC-1 [5]) | inhibition [6] | IC50 [7] | Activity [8] | other results |
| --- | --- | --- | --- | --- | --- | --- | --- | --- | --- | --- |
| CO/N=C1\C[C@H]2Oc3c(Br)c(OCC4CC4)cc4c3[C@@]2(C[C@@H](CO)NC4)[C@H](SCc2ccc(OC)cc2)C1 [SECRAMINE B] | inactive | inactive | 3 µM | Active | inactive | 12 µM | Active | 7 µM | inactive | – |
| C/C1=C/C(=O)O[C@@H]2C[C@@H](CC[C@H](C)/C=C\CC1)O[C@@](O)([C@@H]1CSC(=O)N1)C2 | – | – | – | – | – | – | – | – | – | inhibition (Xenopus laevis [9]): Active |
| COc1ccc(CS[C@@H]2C/C(=N/OCc3ccccc3)C[C@H]3Oc4c(Br)c(OCC5CC5)cc5c4[C@]32C[C@@H](CO)N(C(C)=O)C5)cc1 | – | inactive | – | inactive | inactive | – | inactive | – | inactive | inhibition [10]: inactive |
| NC[C@@H]1O[C@H](O[C@H]2[C@@H](O)[C@H](O[C@@H]3[C@@H](O)[C@H](N)C[C@H](N)[C@H]3O[C@H]3O[C@H](CN)[C@@H](O)[C@H](O)[C@H]3N)O[C@@H]2CO)[C@H](N)[C@@H](O)[C@@H]1O | – | – | – | – | – | – | – | – | – | Activity (Lipid bilayer [11]): Active |
| COc1ccc(CS[C@@H]2C/C(=N/OCc3ccccc3)C[C@H]3Oc4c(Br)c(OCC5CC5)cc5c4[C@]32C[C@@H](CO)NC5)cc1 [SECRAMINE A] | inactive | inactive | 1 µM | Active | inactive | 12 µM | Active | 9 µM | inactive | inhibition (Xenopus laevis [12]): inactive; inhibition [13]: Active; inhibition [14]: Active; inhibition [15]: inactive; Activity [16]: inactive; inhibition (MDCK [17]): Active; Activity [18]: 45%; inhibition [19]: inactive; Activity (BSC-1 [20]): inactive; Activity (BSC-1 [21]): inactive; inhibition (MDCK [22]): Active; inhibition [23]: Active; Activity (Lipid bilayer [24]): inactive; Activity (BSC-1 [25]): inactive; Activity (Lipid bilayer [26]): inactive; inhibition [27]: Active |

Reference: ChEMBL document CHEMBL1221177, “Secramine inhibits Cdc42-dependent functions in cells and Cdc42 activation in vitro” (Nat Chem Biol, 2006)
